Source: ChEMBL document CHEMBL2424641, “Synthesis and evaluation of novel radioligands for positron emission tomography imaging of the orexin-2 receptor” (J Med Chem, 2013)
Calls of active or inactive are those of the source. No cut-off for these calls is given here.

Assays:
Orexin receptor type 2 = target: T1, Orexin receptor type 2 (Homo sapiens, UniProt O43614); experiment: Displacement of [125I]-orexin-A from human OX2 receptor expressed in CHO cells after 30 mins by liquid scintillation counting analysis; assay type: cell-based
T1 sequence (O43614 whole entry): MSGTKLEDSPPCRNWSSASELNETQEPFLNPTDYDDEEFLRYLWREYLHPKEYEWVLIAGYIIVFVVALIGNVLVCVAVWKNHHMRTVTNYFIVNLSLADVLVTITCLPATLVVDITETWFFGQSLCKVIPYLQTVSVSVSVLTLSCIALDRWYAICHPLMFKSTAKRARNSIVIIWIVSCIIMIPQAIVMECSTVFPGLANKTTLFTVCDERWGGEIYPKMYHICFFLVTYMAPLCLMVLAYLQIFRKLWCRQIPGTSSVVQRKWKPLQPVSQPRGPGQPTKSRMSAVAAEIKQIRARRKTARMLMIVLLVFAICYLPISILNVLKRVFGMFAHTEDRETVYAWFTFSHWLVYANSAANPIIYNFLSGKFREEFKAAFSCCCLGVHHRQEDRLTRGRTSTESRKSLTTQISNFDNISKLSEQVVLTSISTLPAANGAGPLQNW
Method in brief: (§1)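 CHO membranes expressing human OX1R or OX2R (5 μg protein) incubated 30 min at rt with compound and [125I]-orexin A (2 nM stock) in HEPES buffer pH 7.5 with MgCl2, CaCl2, BSA. Nonspecific binding with 10 μM orexin A. Wells washed with HEPES/525 mM NaCl and DPM counted. % inhibition from test, control and nonspecific counts; mean of three wells.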

[1] = Flux ratio of permeability from apical to basolateral to basolateral to apical side in pig LLC cells expressing MDR1 after 2 hrs; assay type: ADME, cell-based, Sus scrofa
Method in brief: (§2)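 LLC-PK1 and LLC-MDR1 monolayers, 5 days post-seeding, preincubated 2 h at 37 °C in HBSS/10 mM HEPES. Compound added apically or basally, 2 h at 37 °C; opposite side assayed by LC-MS. Papp = Q/t/C0/A; FR = Papp(b→a)/Papp(a→b); corrected FR = FR(LLC-MDR1)/FR(LLC-PK1).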

[2] = Ratio of flux ratio in pig LLC cells expressing MDR1 to flux ratio on pig LLC-PK1 cells; assay type: ADME, cell-based, Sus scrofa; method in brief: as §2
LLC-PK1 = experiment: Flux ratio of permeability from apical to basolateral to basolateral to apical side in pig LLC-PK1 cells after 2 hrs; assay type: ADME, cell-based, Sus scrofa; settings: llc-pk1, 2 h; method in brief: as §2
[3] = target: T2, Orexin/Hypocretin receptor type 1 (Homo sapiens, UniProt O43613); experiment: Displacement of [125I]-orexin-A from human OX1 receptor expressed in CHO cells after 30 mins by liquid scintillation counting analysis; assay type: cell-based; method in brief: as §1
T2 sequence (O43613 whole entry): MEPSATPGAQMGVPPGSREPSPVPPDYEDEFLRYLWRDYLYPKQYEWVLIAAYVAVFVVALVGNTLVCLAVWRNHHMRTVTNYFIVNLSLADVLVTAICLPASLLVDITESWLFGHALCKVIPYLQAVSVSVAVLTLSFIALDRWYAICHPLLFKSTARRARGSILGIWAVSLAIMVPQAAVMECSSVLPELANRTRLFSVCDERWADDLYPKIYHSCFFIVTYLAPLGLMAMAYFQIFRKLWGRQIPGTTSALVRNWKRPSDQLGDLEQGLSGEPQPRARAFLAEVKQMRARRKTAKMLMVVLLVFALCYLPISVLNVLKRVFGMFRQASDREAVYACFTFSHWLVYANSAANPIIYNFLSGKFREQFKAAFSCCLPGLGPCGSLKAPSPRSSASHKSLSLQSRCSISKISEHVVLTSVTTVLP

[4] = Octanol-phosphate buffer partition coefficient, log D of the compound at pH 7.4 by Shake flask method; assay type: physicochemical
Method in brief: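 [11C]-labelled compound (about 200 000 cpm) in n-octanol and 0.1 M PBS pH 7.4, vortexed 3 min at rt and centrifuged; weighed aliquots of each phase γ-counted, with the organic layer repartitioned until stable. log D = log(cpm/g octanol ÷ cpm/g PBS); triplicate.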

[5] = target: T3, Orexin receptor type 2 (Rattus norvegicus) (UniProt P56719); experiment: Binding affinity to OX2 receptor in coronal rat neocortex layer 6 at 2 nM by autoradiography; settings: tested as the 11C-labelled form
T3 sequence (whole entry): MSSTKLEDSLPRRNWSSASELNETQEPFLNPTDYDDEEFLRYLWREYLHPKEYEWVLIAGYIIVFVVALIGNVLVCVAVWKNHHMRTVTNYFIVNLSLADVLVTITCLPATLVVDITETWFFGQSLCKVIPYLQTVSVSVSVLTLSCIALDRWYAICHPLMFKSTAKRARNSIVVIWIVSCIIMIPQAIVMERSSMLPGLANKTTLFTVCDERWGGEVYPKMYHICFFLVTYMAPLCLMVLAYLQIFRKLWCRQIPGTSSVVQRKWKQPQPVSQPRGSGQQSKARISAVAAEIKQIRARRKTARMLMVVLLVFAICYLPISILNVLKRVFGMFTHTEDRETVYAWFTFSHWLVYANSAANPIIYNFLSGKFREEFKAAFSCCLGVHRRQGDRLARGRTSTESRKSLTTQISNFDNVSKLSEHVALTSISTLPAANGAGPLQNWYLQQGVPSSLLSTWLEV
Method in brief: (§3)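 Rat brain sections (20 μm) preincubated 20 min at rt in 25 mM HEPES pH 7.4 with 5 mM MgCl2 and 1 mM CaCl2, then incubated 60 min at rt with 11C radioligand; nonspecific binding with 10 μM unlabeled compound. Sections washed three times in cold water, dried, exposed to imaging plate 1 h alongside calibrated radioactive standards.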

[6] = target: T3, Orexin receptor type 2 (Rattus norvegicus); experiment: Binding affinity to OX2 receptor in coronal rat brain neocortex layer 6 at 2.5 nM by autoradiography; assay type: tissue-based; settings: tested as the 11C-labelled form; method in brief: as §3
[7] = target: T3, Orexin receptor type 2 (Rattus norvegicus); experiment: Binding affinity to OX2 receptor in coronal rat hypothalamus at 2 nM by autoradiography; settings: tested as the 11C-labelled form; method in brief: as §3

Structure (SMILES)	Ki (Orexin receptor type 2) [nM]	Ratio [1]	Ratio [2]	Ratio (LLC-PK1)	Ki [3] [nM]	logD [4]	Activity [5]	Activity [6]	Activity [7]
Cc1ncc(OC[C@@]2(c3cccc(F)c3)C[C@H]2C(=O)Nc2ccc(C#N)cn2)c(C)n1	5	1.92	1.76	1.09	32	–	–	–	–
COc1nc(NC(=O)[C@@H]2C[C@@]2(COc2cnc(C)nc2C)c2cccc(F)c2)ccc1F	2	0.98	1.21	0.81	12	3.6	–	–	–
COc1cc(NC(=O)[C@@H]2C[C@@]2(COc2cnc(C)nc2C)c2cccc(F)c2)ncc1F	2	2.45	2.06	1.19	3	2.93	Active	Active	Active
COc1ccc([C@]2(COc3cnc(C)nc3C)C[C@H]2C(=O)Nc2ccc(F)cn2)cc1F	7	1.24	1.55	0.8	30	3.32	–	–	–
